Measurements taken from ChEMBL document CHEMBL5620421, “2,6-Disubstituted 7-(naphthalen-2-ylmethyl)-7H-purines as a new class of potent antitubercular agents inhibiting DprE1” (Eur J Med Chem, 2023).
Values after ≈ are worked out from the molar mass of the structure shown. Active and inactive are the calls of the source. The rule behind the calls is not given here.

Experiments:
Mycobacterium avium [1] = test: Antitubercular activity against Mycobacterium avium CNCTC My 330/88 assessed as inhibition of bacterial growth measured after 14 days of incubation by Sulas semisynthetic medium based assay; format: functional; conditions: CNCTC My 330/88, 336 h, time 14 day
Method in brief: (§1)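 M. avium was tested by the micromethod in Sula's semisynthetic medium. Compounds in DMSO at 1000 to 0.5 μmol/L. Incubation at 37 °C, read at 14 and 21 days. MIC is the lowest concentration giving >99% growth inhibition.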

Mycobacterium avium [2] = test: Antitubercular activity against Mycobacterium avium CNCTC My 330/88 assessed as inhibition of bacterial growth measured after 21 days of incubation by Sulas semisynthetic medium based assay; format: functional; conditions: CNCTC My 330/88, 504 h, time 21 day; method in brief: as §1
Mycobacterium kansasii [3] = test: Antitubercular activity against Mycobacterium kansasii CNCTC My 235/80 assessed as inhibition of bacterial growth measured after 7 days of incubation by Sulas semisynthetic medium based assay; format: functional; conditions: CNCTC My 235/80, 168 h, time 7 day
Method in brief: (§2)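 Micromethod in Sula's semisynthetic medium. MIC is the lowest concentration inhibiting >99% of the mycobacterial population. Isoniazid was the standard.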

Mycobacterium kansasii [4] = test: Antitubercular activity against Mycobacterium kansasii CNCTC My 235/80 assessed as inhibition of bacterial growth measured after 14 days of incubation by Sulas semisynthetic medium based assay; format: functional; conditions: CNCTC My 235/80, 336 h, time 14 day; method in brief: as §2
Mycobacterium kansasii [5] = test: Antitubercular activity against Mycobacterium kansasii CNCTC My 235/80 assessed as inhibition of bacterial growth measured after 21 days of incubation by Sulas semisynthetic medium based assay; format: functional; conditions: CNCTC My 235/80, 504 h, time 21 day; method in brief: as §2
[6] = system: Mycobacterium tuberculosis; test: Antimycobacterial activity against MDR clinical isolate Mycobacterium tuberculosis PRAHA 1 assessed as inhibition of mycobacterial growth measured after 14 to 21 days of incubation by Sulas semisynthetic medium based assay; format: functional; conditions: time 14-21 day
Method in brief: (§3)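 Clinical MDR/XDR M. tuberculosis isolates were tested by the Sula's semisynthetic medium micromethod. Compounds in DMSO at 1000 to 0.5 μmol/L, in twofold-type steps. Incubation at 37 °C, read at 14 and 21 days. MIC99 is the lowest concentration inhibiting >99% of growth. Drug resistance or susceptibility of each isolate is to amikacin, clofazimine, gentamicin, ofloxacin, streptomycin and the others listed.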

[7] = system: Mycobacterium tuberculosis; test: Antimycobacterial activity against MDR clinical isolate Mycobacterium tuberculosis PRAHA 4 assessed as inhibition of mycobacterial growth measured after 14 to 21 days of incubation by Sulas semisynthetic medium based assay; format: functional; conditions: time 14-21 day; method in brief: as §3
[8] = system: Mycobacterium tuberculosis; test: Antimycobacterial activity against XDR clinical isolate Mycobacterium tuberculosis PRAHA 4 assessed as inhibition of mycobacterial growth measured after 14 to 21 days of incubation by Sulas semisynthetic medium based assay; format: functional; conditions: time 14-21 day; method in brief: as §3
[9] = system: Mycobacterium tuberculosis; test: Antimycobacterial activity against MDR clinical isolate Mycobacterium tuberculosis PRAHA 131 assessed as inhibition of mycobacterial growth measured after 14 to 21 days of incubation by Sulas semisynthetic medium based assay; format: functional; conditions: time 14-21 day; method in brief: as §3
[10] = system: Mycobacterium tuberculosis; test: Antimycobacterial activity against XDR clinical isolate Mycobacterium tuberculosis PRAHA 131 assessed as inhibition of mycobacterial growth measured after 14 to 21 days of incubation by Sulas semisynthetic medium based assay; format: functional; conditions: time 14-21 day; method in brief: as §3
[11] = system: Mycobacterium tuberculosis; test: Antimycobacterial activity against XDR clinical isolate Mycobacterium tuberculosis 234/2005 assessed as inhibition of mycobacterial growth measured after 14 to 21 days of incubation by Sulas semisynthetic medium based assay; format: functional; conditions: time 14-21 day; method in brief: as §3
[12] = system: Mycobacterium tuberculosis; test: Antimycobacterial activity against MDR clinical isolate Mycobacterium tuberculosis 8666/2010 assessed as inhibition of mycobacterial growth measured after 14 to 21 days of incubation by Sulas semisynthetic medium based assay; format: functional; conditions: time 14-21 day; method in brief: as §3
[13] = system: Mycobacterium tuberculosis; test: Antimycobacterial activity against XDR clinical isolate Mycobacterium tuberculosis 8666/2010 assessed as inhibition of mycobacterial growth measured after 14 to 21 days of incubation by Sulas semisynthetic medium based assay; format: functional; conditions: time 14-21 day; method in brief: as §3
HepG2 [14] = test: Cytotoxicity against human HepG2 cells assessed as cell viability at 50 uM incubated for 72 hrs by MTT spectrophotometric analysis relative to control; format: functional; conditions: read-out: Activity
Method in brief: (§4)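 HepG2 or rat H9c2 cells in DMEM with FBS, seeded at 10,000 cells/well. Treated 24 h later for 72 h, with 0.1% DMSO vehicle and 1% Triton X-100 as controls. MTT added (3 mg/mL solution) for 2 h at 37 °C, then cells lysed in isopropanol/0.1 M HCl/5% Triton X-100. Read at 570 nm minus 690 nm. Viability expressed as % of vehicle; IC50 derived where reached. At least four independent experiments.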

HepG2 [15] = test: Cytotoxicity against human HepG2 cells assessed as cell viability incubated for 72 hrs by MTT spectrophotometric analysis; format: functional, cell-based; conditions: HepG2, 72 h; method in brief: as §4
H9c2 = test: Cytotoxicity against rat H9c2 cells assessed as cell viability incubated for 72 hrs by MTT spectrophotometric analysis; format: functional, cell-based; conditions: H9c2, 72 h; method in brief: as §4
Klebsiella pneumoniae [16] = test: Antibacterial activity against ESBL positive Klebsiella pneumoniae C1914 assessed as inhibition of bacterial growth incubated for 24 to 48 hrs by microdilution broth method; format: functional, organism-based; conditions: time 24-48 hrs
Method in brief: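 Clinical isolates kept at –70 °C and subcultured twice on Mueller-Hinton agar, using the second subculture. Broth microdilution in Mueller-Hinton broth at pH 7.4 with two-fold serial compound dilutions and DMSO ≤1% final. Inoculum was 10 μL of a 1.5 × 10⁸ CFU/mL suspension. Incubated at 36 °C ± 1 °C and read at 24 h and 48 h. MIC taken as 95% growth inhibition.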

[17] = Half life in human liver microsomes at 3 uM incubated for 5 to 45 min in presence of NADPH by LC-MS analysis; format: ADME, Microsome; conditions: time 5-45 min
[18] = Stability in human plasma assessed as compound remaining at 1 uM incubated for 15 to 120 mins by LC-MS analysis; format: ADME, cell-free; conditions: time 15-120 min, read-out: Stability
Method in brief: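 Stopped with acetonitrile containing internal standard and centrifuged at 12,000 rpm for 5 min at 4 °C. Supernatant analysed by LC-MS in positive mode. % remaining taken from compound/IS peak-area ratios at 120 versus 0 min.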

Staphylococcus aureus = test: Antibacterial activity against methicilin-resistant Staphylococcus aureus C1923 assessed as inhibition of bacterial growth at 125 uM incubated for 24 to 48 hrs by microdilution broth method; format: functional, organism-based; conditions: time 24-48 hrs
[19] = system: Staphylococcus epidermidis; test: Antibacterial activity against Staphylococcus epidermidis C1936 assessed as inhibition of bacterial growth at 125 uM incubated for 24 to 48 hrs by microdilution broth method; format: functional, organism-based; conditions: time 24-48 hrs
Enterococcus faecium = test: Antibacterial activity against vancomycin-resistant Enterococcus faecium assessed as inhibition of bacterial growth at 125 uM incubated for 24 to 48 hrs by microdilution broth method; format: functional, organism-based; conditions: time 24-48 hrs
Escherichia coli = test: Antibacterial activity against Escherichia coli A1235 assessed as inhibition of bacterial growth at 125 uM incubated for 24 to 48 hrs by microdilution broth method; format: functional, organism-based; conditions: time 24-48 hrs
Klebsiella pneumoniae [20] = test: Antibacterial activity against ESBL negative Klebsiella pneumoniae C1950 assessed as inhibition of bacterial growth at 125 uM incubated for 24 to 48 hrs by microdilution broth method; format: functional, organism-based; conditions: time 24-48 hrs
Klebsiella pneumoniae [21] = test: Antibacterial activity against ESBL positive Klebsiella pneumoniae C1914 assessed as inhibition of bacterial growth at 125 uM incubated for 24 to 48 hrs by microdilution broth method; format: functional, organism-based; conditions: time 24-48 hrs

SMILES | MIC99 (Mycobacterium avium [1]) | MIC99 (Mycobacterium avium [2]) | MIC99 (Mycobacterium kansasii [3]) | MIC99 (Mycobacterium kansasii [4]) | MIC99 (Mycobacterium kansasii [5]) | MIC99 [6] | MIC99 [7] | MIC99 [8] | MIC99 [9] | MIC99 [10] | MIC99 [11] | MIC99 [12] | MIC99 [13] | viability at 50 µM (HepG2 [14]) | IC50 (HepG2 [15]) | IC50 (H9c2) | Activity (Klebsiella pneumoniae [16]) | half-life at 3 µM [17] | remaining at 1 µM [18] | also measured
COc1nc(N2CCOCC2)nc2ncn(Cc3ccc4ccccc4c3)c12 | 250 µM (≈ 93.9 µg/mL) | 500 µM (≈ 188 µg/mL) | 16 µM (≈ 6.01 µg/mL) | 32 µM (≈ 12 µg/mL) | 64 µM (≈ 24 µg/mL) | 16 µM (≈ 6.01 µg/mL) | 8 µM (≈ 3 µg/mL) | 16 µM (≈ 6.01 µg/mL) | 8 µM (≈ 3 µg/mL) | 16 µM (≈ 6.01 µg/mL) | 16 µM (≈ 6.01 µg/mL) | 8 µM (≈ 3 µg/mL) | 8 µM (≈ 3 µg/mL) | 66.4% | > 50 µM | > 50 µM | inactive |  |  | 
c1ccc2cc(Cn3cnc4nc(N5CCOCC5)nc(NC5CCC5)c43)ccc2c1 | 250 µM (≈ 104 µg/mL) | 500 µM (≈ 207 µg/mL) | 8 µM (≈ 3.32 µg/mL) | 8 µM (≈ 3.32 µg/mL) | 8 µM (≈ 3.32 µg/mL) | 4 µM (≈ 1.66 µg/mL) | 4 µM (≈ 1.66 µg/mL) | 8 µM (≈ 3.32 µg/mL) | 4 µM (≈ 1.66 µg/mL) | 8 µM (≈ 3.32 µg/mL) | 8 µM (≈ 3.32 µg/mL) | 4 µM (≈ 1.66 µg/mL) | 8 µM (≈ 3.32 µg/mL) |  |  |  | inactive | 37.9 min | 97.5% | 
CCNc1nc(N2CCOCC2)nc2ncn(Cc3ccc4ccccc4c3)c12 | 250 µM (≈ 97.1 µg/mL) | 250 µM (≈ 97.1 µg/mL) | 4 µM (≈ 1.55 µg/mL) | 8 µM (≈ 3.11 µg/mL) | 8 µM (≈ 3.11 µg/mL) |  |  |  | 2 µM (≈ 0.777 µg/mL) | 4 µM (≈ 1.55 µg/mL) |  | 2 µM (≈ 0.777 µg/mL) | 2 µM (≈ 0.777 µg/mL) | 66.9% | > 50 µM | > 50 µM | inactive | 51.3 min | 95.5% | Activity (Staphylococcus aureus): inactive; Activity [19]: inactive; Activity (Enterococcus faecium): inactive; Activity (Escherichia coli): inactive; Activity (Klebsiella pneumoniae [20]): inactive; Activity (Klebsiella pneumoniae [21]): inactive
c1ccc(CNc2nc(N3CCOCC3)nc3ncn(Cc4ccc5ccccc5c4)c23)cc1 | 64 µM (≈ 28.8 µg/mL) | 64 µM (≈ 28.8 µg/mL) | 4 µM (≈ 1.8 µg/mL) | 4 µM (≈ 1.8 µg/mL) | 8 µM (≈ 3.6 µg/mL) | 4 µM (≈ 1.8 µg/mL) | 4 µM (≈ 1.8 µg/mL) | 4 µM (≈ 1.8 µg/mL) | 4 µM (≈ 1.8 µg/mL) | 4 µM (≈ 1.8 µg/mL) | 4 µM (≈ 1.8 µg/mL) | 4 µM (≈ 1.8 µg/mL) | 4 µM (≈ 1.8 µg/mL) |  |  |  | inactive | 19.3 min | 99.2% | 
